Test results reported in ChEMBL document CHEMBL4837210 (Eur J Med Chem, 2021).

Legend:
Format in all cases: functional
Bacillus subtilis = test: Antibacterial activity against penicillin-susceptible Bacillus subtilis ATCC 9372 assessed as bacterial growth inhibition incubated for 24 hrs by CLSI protocol based broth microdilution method
Streptococcus pyogenes [1] = test: Antibacterial activity against erythromycin-susceptible Streptococcus pyogenes clinical isolate 1 assessed as bacterial growth inhibition incubated for 24 hrs by CLSI protocol based broth microdilution method
Staphylococcus aureus [2] = test: Antibacterial activity against Staphylococcus aureus assessed as inhibition of bacterial growth measured by broth microdilution method; settings: time 24 hrs
In short: (§1)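 Broth microdilution in Mueller Hinton broth. A 0.5 McFarland suspension was diluted tenfold, giving an inoculum of 1.5 × 10⁷ cfu/mL. This was added to 2-fold serial compound dilutions from […]. Plates were incubated aerobically at 37 °C for 24 h. MIC was the lowest concentration with no visible turbidity.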

[3] = system: Staphylococcus epidermidis; test: Antibacterial activity against penicillin-resistant Staphylococcus epidermidis assessed as inhibition of bacterial growth measured by broth microdilution method; settings: time 24 hrs
Streptococcus pyogenes [4] = test: Antibacterial activity against erythromycin-resistant Streptococcus pyogenes 2 assessed as bacterial growth inhibition incubated for 24 hrs by CLSI protocol based broth microdilution method
Bacillus pumilus = test: Antibacterial activity against penicillin-susceptible Bacillus pumilus CMCC 63202 assessed as bacterial growth inhibition by broth dilution method; settings: time 24 hrs; in short: as §1
Staphylococcus aureus [5] = test: Antibacterial activity against methicillin-resistant Staphylococcus aureus ATCC 43300 assessed as inhibition of bacterial growth by broth microdilution method; settings: time 24 hrs
In short: (§2)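 Broth microdilution MIC. A 0.5 McFarland suspension was diluted 10-fold and added at 1.5 × 10⁷ cfu/mL to 2-fold dilutions (0.125–64) in Mueller Hinton broth. Incubated aerobically 24 h at 37 °C. MIC was the lowest concentration with no visible turbidity.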

Pseudomonas aeruginosa = test: Antibacterial activity against penicillin-susceptible Pseudomonas aeruginosa ATCC27853 assessed as bacterial growth inhibition incubated for 24 hrs by CLSI protocol based broth microdilution method
Escherichia coli = test: Antibacterial activity against penicillin-susceptible Escherichia coli ATCC 25922 assessed as inhibition of bacterial growth measured by broth microdilution method; settings: time 24 hrs; in short: as §1
Staphylococcus aureus [6] = test: Antibacterial activity against erythromycin-susceptible Staphylococcus aureus ATCC 25923 assessed as bacterial growth inhibition incubated for 24 hrs by CLSI protocol based broth microdilution method
Staphylococcus aureus [7] = test: Antibacterial activity against penicillin-resistant Staphylococcus aureus assessed as inhibition of bacterial growth measured by broth microdilution method; settings: time 24 hrs; in short: as §2

SMILES | MIC (Bacillus subtilis) [µg/mL] | MIC (Streptococcus pyogenes [1]) [µg/mL] | MIC (Staphylococcus aureus [2]) [µg/mL] | MIC [3] [µg/mL] | MIC (Streptococcus pyogenes [4]) [µg/mL] | MIC (Bacillus pumilus) [µg/mL] | MIC (Staphylococcus aureus [5]) [µg/mL] | MIC (Pseudomonas aeruginosa) [µg/mL] | MIC (Escherichia coli) [µg/mL] | MIC (Staphylococcus aureus [6]) [µg/mL] | MIC (Staphylococcus aureus [7]) [µg/mL]
C[n+]1c2ccccc2c(-c2ccc(C=O)cc2)c2ccccc21.[I-] | > 64 | 64 | > 64 | > 64 | > 64 | > 64 | > 64 | > 64 | > 64 | 64 | 
O=C(O)c1cn(C2CC2)c2cc(N3CCNCC3)c(F)cc2c1=O [CIPROFLOXACIN] |  |  |  | > 64 |  |  |  |  |  |  | > 64
CCCNc1c2ccccc2[n+](C)c2ccccc12.[Cl-] | > 64 | 32 | > 64 | 64 | 64 | > 64 | > 64 | > 64 | > 64 | > 64 | 
C[n+]1c2ccccc2c(NC2CC2)c2ccccc21.[Cl-] | > 64 | > 64 | > 64 | > 64 | 64 | > 64 | > 64 | > 64 | > 64 | > 64 | 
C[n+]1c2ccccc2c(Nc2ccccc2C(F)(F)F)c2ccccc21.[Cl-] | > 64 | > 64 | > 64 | > 64 | > 64 | > 64 | > 64 | > 64 | > 64 | > 64 | 
C[n+]1c2ccccc2c(Nc2ccccc2)c2ccccc21.[Cl-] | > 64 | > 64 | > 64 | > 64 | > 64 | > 64 | > 64 | > 64 | > 64 | > 64 | 
C[n+]1c2ccccc2c(NC2CCCCC2)c2ccccc21.[Cl-] | 32 | > 64 | > 64 | > 64 | 64 | > 64 | > 64 | > 64 | > 64 | > 64 | 
C[n+]1c2ccccc2c(Nc2ccccn2)c2ccccc21.[Cl-] | 64 | > 64 | > 64 | > 64 | > 64 | > 64 | > 64 | > 64 | > 64 | > 64 | 
Cc1ccc(Nc2c3ccccc3[n+](C)c3ccccc23)c(C)c1.[Cl-] | > 64 | > 64 | > 64 | > 64 | > 64 | > 64 | > 64 | > 64 | > 64 | > 64 | 
C[n+]1c2ccccc2c(Nc2nccs2)c2ccccc21.[Cl-] | > 64 | > 64 | > 64 | > 64 | > 64 | > 64 | > 64 | > 64 | > 64 | > 64 | 
CCNc1c2ccccc2[n+](C)c2ccccc12.[Cl-] | 64 | 64 | > 64 | > 64 | 64 | > 64 | > 64 | > 64 | > 64 | > 64 | 
COc1ccc(Nc2c3ccccc3[n+](C)c3ccccc23)c(OC)c1.[Cl-] | > 64 | > 64 | > 64 | > 64 | > 64 | > 64 | > 64 | > 64 | > 64 | > 64 | 
C[n+]1c2ccccc2c(Nc2ncccn2)c2ccccc21.[Cl-] | > 64 | > 64 | > 64 | > 64 | > 64 | > 64 | > 64 | > 64 | > 64 | > 64 | 
CCc1ccccc1Nc1c2ccccc2[n+](C)c2ccccc12.[Cl-] | > 64 | > 64 | > 64 | > 64 | > 64 | > 64 | > 64 | > 64 | > 64 | > 64 | 
